# Experimental data of several laboratories.
# Protocols differ between the studies behind these lines.
# Target: Mitogen-activated protein kinase 1 (MAPK1, Homo sapiens, UniProt P28482)
SMILES,read-out,action,technique,concentration,measurement,value
O=C(NCCCC1CCCCC1)c1ccc(CNC(=O)c2cnn(-c3ccccc3)c2C(F)(F)F)cc1,cell-free assay,,competition with immobilised ligand,0.1 µM,remaining binding,93%
CCN(CC)CCNC(=O)c1c(C)[nH]c(/C=C2\C(=O)Nc3ccc(F)cc32)c1C,enzyme activity,inhibitor,,0.3 µM,inhibition,-6%
FC(F)c1nc2ccccc2n1-c1nc(N2CCOCC2)nc(N2CCOCC2)n1,enzyme activity,inhibitor,,10 µM,remaining activity,105%
O=C1Cc2c([nH]c3ccc(Br)cc23)-c2ccccc2N1,cell-free assay,,,0.5 µM,remaining signal,90.5%
Cc1ccc(Nc2nccc(N(C)c3ccc4c(C)n(C)nc4c3)n2)cc1S(N)(=O)=O,enzyme activity,inhibitor,,0.3 µM,inhibition,-1%
CC(C)(C)c1nc(-c2cccc(NS(=O)(=O)c3c(F)cccc3F)c2F)c(-c2ccnc(N)n2)s1,enzyme activity,inhibitor,radiometric,1 µM,remaining activity,88%
CSc1nc(C)c(-c2ccnc(Nc3ccc(N4CCOCC4)cc3)c2)[nH]1,enzyme activity,inhibitor,,10 µM,inhibition,5.3%
N#CCCc1ccc2c(c1)-c1[nH]c3ccc([N+](=O)[O-])cc3c1CC(=O)N2,cell-free assay,,,0.5 µM,remaining signal,119%
O=C(Nc1cnn(-c2csc(C(=O)NC3COC3)c2)c1)Nc1c(F)cccc1Cl,enzyme activity,inhibitor,,5 µM,remaining activity,85.9%
COc1cc2ncnc(Nc3ccc(Oc4ccccc4)cc3C)c2cc1OC,enzyme activity,inhibitor,,1 µM,inhibition,-2%
COc1cc(Nc2c(C#N)cnc3cc(OCCCN4CCN(C)CC4)c(OC)cc23)c(Cl)cc1Cl,cell-free assay,,,0.5 µM,remaining signal,93.7%
Cc1cc(C)c(-n2ccn3nc(-c4cccnc4)cc23)cc1NC(=O)c1cc(C#N)cc(S(F)(F)(F)(F)F)c1,cell-free assay,,competition with immobilised ligand,0.1 µM,remaining binding,88.1%
Nc1nc(Nc2ccccc2)sc1C(=O)c1c(F)cccc1F,enzyme activity,inhibitor,,10 µM,remaining activity,68%
COc1cc(Nc2cnc(C#N)c(O[C@H](C)CN(C)C)n2)ncc1-c1cnn(C)c1,enzyme activity,inhibitor,radiometric,1 µM,remaining activity,101%
CCCOc1ccc(OC)c(F)c1C(=O)c1ccc(C(=O)N[C@@H]2CNC[C@H]2NC(=O)c2ccc3[nH]ncc3c2)cc1,enzyme activity,inhibitor,,10 µM,remaining activity,86%
CCOCCn1cc(C(=O)Nc2ccc(-n3nc(-c4cccnc4)cc3C(F)(F)F)cn2)ccc1=O,cell-free assay,,competition with immobilised ligand,1 µM,remaining binding,100%
O=C(Nc1cnn(-c2csc(C(=O)NC3COC3)c2)c1)Nc1ccccc1Cl,enzyme activity,inhibitor,,5 µM,remaining activity,110%
CN([C@@H]1CCc2c(CC(=O)O)c3cc(S(C)(=O)=O)ccc3n2C1)S(=O)(=O)c1ccc(F)cc1,cell-free assay,,competition with immobilised ligand,1 µM,remaining binding,77%
CNC(=O)c1cc(Oc2ccc(NC(=O)Nc3ccc(Cl)c(C(F)(F)F)c3)cc2)ccn1,cell-free assay,,,0.5 µM,remaining signal,101%
CCN(CC)c1ccc(C2=NNC(=O)CC2C)cc1[N+](=O)[O-] (stereo not drawn),enzyme activity,inhibitor,,10 µM,remaining activity,100%
O=C1Nc2ccc(Cl)cc2C1=Cc1cc(Cl)c(O)c(Cl)c1,cell-free assay,,,0.5 µM,remaining signal,84.3%
CCc1ccccc1C(=O)Nc1n[nH]c2c(C)c(F)c(C3C(C#N)=C(C)N(C)C(C)=C3C#N)cc12,cell-free assay,,competition with immobilised ligand,1 µM,remaining binding,86%
Cc1ccc(NC(=O)c2ccc(C)c(C(F)(F)F)c2)cc1C#Cc1nn(C2CCC(O)CC2)c2ncnc(N)c12 (stereo not drawn),cell-free assay,,,10 µM,remaining signal,108%
O=C1NC(=O)c2cc(Nc3ccc(F)cc3)c(Nc3ccc(F)cc3)cc21,cell-free assay,,,0.5 µM,remaining signal,121%
CN(C)C1CCN(CC#Cc2nn(C3CCCC3)c3nc(NCc4ccccc4)ncc23)C1 (stereo not drawn),enzyme activity,inhibitor,FRET,1 µM,inhibition,7%
Cc1ccc(C(=O)Nc2ccc(CN3CCN(C)CC3)c(C(F)(F)F)c2)cc1C#Cc1cnc2cccnn12,enzyme activity,inhibitor,,23.5 nM,remaining activity,100%
CC(C)c1ccc(NC(=O)c2cccs2)c(-c2nc3ccccc3[nH]c2=O)c1,enzyme activity,inhibitor,,1 µM,activity vs control,110%
CO[C@@H](C)c1c(Nc2ccc([C@@H](N(C)C(=O)C3CCS(=O)(=O)CC3)C(F)(F)F)cc2)cnc2cc(Cl)nn12,cell-free assay,,competition with immobilised ligand,1 µM,remaining binding,100%
CC(C)(C)C(=O)c1sc(NC2CCCCC2)nc1N,enzyme activity,inhibitor,,10 µM,remaining activity,95%
CC1=C(C#N)C(c2ccc3c(c2)c(NC(=O)c2ccccc2C)nn3C)C(C#N)=C(C)N1,cell-free assay,,competition with immobilised ligand,1 µM,remaining binding,80%
Nc1ncnc2occ(-c3ccc(NC(=O)Nc4cc(C(F)(F)F)ccc4F)cc3)c12,cell-free assay,inhibitor,,20 µM,remaining signal,100%
CC(=O)N1CCC(c2ccc(C(=O)NC3=NCCN3)cc2C(F)(F)F)CC1,cell-free assay,,competition with immobilised ligand,1 µM,remaining binding,100%
Cn1c(=O)n(-c2ccc(C(C)(C)C#N)cc2)c2c3cc(-c4cnc5ccccc5c4)ccc3ncc21,enzyme activity,inhibitor,,10 µM,remaining activity,114%
